Tests used:
HeLa [1] = assay: Antiproliferative activity against human HeLa cells after 48 hrs by MTT assay; format: functional, cell-based
Homo sapiens = species on record: Homo sapiens; assay: Selectivity index, ratio of IC50 for COX1 (unknown origin) to ratio of IC50 for COX2 (unknown origin)
Method in brief: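 Enzyme ELISA kit: COX-1 or COX-2 preincubated with compound at 0, 1, 10 or 100 μM for 10 min at 37 °C in 0.1 M Tris-HCl pH 8.0, 5 mM EDTA, 2 mM phenol, 1 μM heme. Started with 100 μM arachidonic acid for 2 min at 37 °C, stopped with 1 M HCl. PGH₂ reduced by stannous chloride; PGF2α read by enzyme immunoassay at 450 nm. Index taken as the ratio of the COX IC50 values.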

[2] = molecular target: Prostaglandin G/H synthase 1 (Homo sapiens, UniProt P23219); assay: Inhibition of COX1 (unknown origin) using arachidonic acid as substrate pretreated for 10 mins followed by substrate addition and measured after 2 mins by ELISA; format: ADME
[3] = molecular target: T1, Prostaglandin G/H synthase 2 (Homo sapiens, UniProt P35354); assay: Inhibition of COX2 (unknown origin) using arachidonic acid as substrate pretreated for 10 mins followed by substrate addition and measured after 2 mins by ELISA
T1 sequence (P35354 whole entry): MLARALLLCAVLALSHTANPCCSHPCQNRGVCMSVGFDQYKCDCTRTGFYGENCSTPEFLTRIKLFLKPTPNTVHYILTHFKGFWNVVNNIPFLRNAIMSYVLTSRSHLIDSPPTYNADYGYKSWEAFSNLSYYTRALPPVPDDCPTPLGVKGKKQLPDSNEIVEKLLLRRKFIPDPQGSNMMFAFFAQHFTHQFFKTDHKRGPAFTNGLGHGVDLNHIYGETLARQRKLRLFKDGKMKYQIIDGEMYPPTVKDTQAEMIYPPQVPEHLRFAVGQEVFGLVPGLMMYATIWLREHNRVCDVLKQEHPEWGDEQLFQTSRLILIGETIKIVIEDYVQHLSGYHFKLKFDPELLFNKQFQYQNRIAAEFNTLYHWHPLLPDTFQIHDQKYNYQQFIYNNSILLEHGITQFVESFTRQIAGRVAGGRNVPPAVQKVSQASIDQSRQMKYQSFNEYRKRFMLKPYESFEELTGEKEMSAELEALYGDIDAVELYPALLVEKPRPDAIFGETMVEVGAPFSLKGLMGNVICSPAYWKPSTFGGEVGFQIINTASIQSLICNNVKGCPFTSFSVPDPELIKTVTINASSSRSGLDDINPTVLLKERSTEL

HEK-293T = assay: Cytotoxicity against human 293T cells after 48 hrs by MTT assay; format: cell-based
B16-F10 = assay: Antiproliferative activity against mouse B16F10 cells after 48 hrs by MTT assay; format: functional, cell-based; conditions: B16-F10, 48 h
Method in brief: (§1)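 Cells kept in DMEM with 10% FBS, penicillin/streptomycin, 37 °C, 5% CO₂. Seeded at 5 × 10⁴ cells/well and allowed to adhere 12 h. Exposed to 0, 0.1, 1, 10 and 100 μM (final) for 48 h. Viability read by MTT reduction at OD 570 nm with 630 nm reference. IC50 reported as mean ± SD of three independent experiments.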

MCF7 = assay: Antiproliferative activity against human MCF7 cells after 48 hrs by MTT assay; format: functional, cell-based; conditions: MCF7, 48 h
A549 = assay: Antiproliferative activity against human A549 cells after 48 hrs by MTT assay; format: functional, cell-based; conditions: A549, 48 h; method in brief: as §1
HeLa [4] = assay: Disruption of mitochondrial membrane potential in human HeLa cells assessed as collapse of the mitochondrial membrane potential at 10 uM after 12 hrs by JC1 staining based flow cytometry (reference value: 0.768%); format: functional
HeLa [5] = assay: Disruption of mitochondrial membrane potential in human HeLa cells assessed as intact mitochondrial membrane at 10 uM after 12 hrs by JC1 staining based flow cytometry (reference value: 99.2%); format: functional

Prostaglandin G/H synthase 1, sequence (P23219 whole entry): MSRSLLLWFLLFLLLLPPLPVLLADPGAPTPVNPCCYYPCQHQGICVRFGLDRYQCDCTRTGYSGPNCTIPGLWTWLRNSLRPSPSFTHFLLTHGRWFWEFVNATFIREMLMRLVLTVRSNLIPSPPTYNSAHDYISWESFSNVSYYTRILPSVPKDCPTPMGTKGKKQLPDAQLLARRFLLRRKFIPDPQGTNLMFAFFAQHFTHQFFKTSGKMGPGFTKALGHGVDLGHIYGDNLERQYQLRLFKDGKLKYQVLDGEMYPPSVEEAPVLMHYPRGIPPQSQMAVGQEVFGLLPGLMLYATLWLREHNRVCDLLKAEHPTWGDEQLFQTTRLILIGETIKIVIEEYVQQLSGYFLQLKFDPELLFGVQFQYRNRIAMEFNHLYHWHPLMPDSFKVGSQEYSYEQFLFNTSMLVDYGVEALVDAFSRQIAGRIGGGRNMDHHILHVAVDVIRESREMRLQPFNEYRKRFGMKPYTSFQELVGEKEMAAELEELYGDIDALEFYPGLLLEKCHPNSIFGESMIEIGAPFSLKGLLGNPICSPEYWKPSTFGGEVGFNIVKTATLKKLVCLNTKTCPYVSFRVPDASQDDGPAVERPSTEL

Row | IC50 (HeLa [1]) [µM] | Ratio IC50 (Homo sapiens) | IC50 [2] [µM] | IC50 [3] [µM] | IC50 (B16-F10) [µM] | IC50 (MCF7) [µM] | IC50 (A549) [µM] | SMILES | IC50 (HEK-293T) [µM] | Activity (HeLa [4]) [%] | Activity (HeLa [5]) [%]
1 | 6.28 | > 7 | > 50 | 6.83 | 6.44 | 3.29 | 5.52 | O=C(COc1cc(O)c2c(=O)cc(-c3ccccc3)oc2c1)OCc1cc(-c2ccc(Cl)c(Cl)c2)n(-c2ccccc2)n1 | 233 | – | –
2 | 4.72 | 3.86 | 33.1 | 8.58 | 6.08 | 12.1 | 3.62 | O=C(COc1cc(O)c2c(=O)cc(-c3ccccc3)oc2c1)OCc1cc(-c2ccc(Cl)c(Cl)c2)n(-c2ccc(Cl)cc2)n1 | 268 | – | –
3 | 2.41 | 13.1 | 32.9 | 2.2 | 1.57 | 3.47 | 3.23 | O=C(COc1cc(O)c2c(=O)cc(-c3ccccc3)oc2c1)OCc1cc(-c2ccccc2)n(-c2ccccc2)n1 | 173 | – | –
4 | > 100 | 87.3 | 36.8 | 0.422 | 5.73 | 3.94 | 4.34 | O=C(COc1cc(O)c2c(=O)cc(-c3ccccc3)oc2c1)OCc1cc(-c2cccc(Cl)c2)n(-c2ccc(Cl)cc2)n1 | 272 | – | –
5 | 1.31 | 27 | 32.2 | 1.19 | 4.33 | 3.25 | 11.6 | Cc1ccc(-n2nc(COC(=O)COc3cc(O)c4c(=O)cc(-c5ccccc5)oc4c3)cc2-c2cccc(C)c2)cc1 | 398 | – | –
6 | 2.04 | 25.3 | 42 | 1.66 | 15.6 | 22.2 | 17 | O=C(COc1cc(O)c2c(=O)cc(-c3ccccc3)oc2c1)OCc1cc(-c2ccc([N+](=O)[O-])cc2)n(-c2ccccc2)n1 | 192 | – | –
7 | 1.75 | 10.1 | 44.8 | 4.43 | 7.86 | 32.9 | 4.71 | O=C(COc1cc(O)c2c(=O)cc(-c3ccccc3)oc2c1)OCc1cc(-c2cccc(Cl)c2)n(-c2ccccc2)n1 | 188 | – | –

The next lines start with the compound.

Row | SMILES | IC50 (HeLa [1]) [µM] | Ratio IC50 (Homo sapiens) | IC50 [2] [µM] | IC50 [3] [µM] | IC50 (B16-F10) [µM] | IC50 (MCF7) [µM] | IC50 (A549) [µM] | IC50 (HEK-293T) [µM] | Activity (HeLa [4]) [%] | Activity (HeLa [5]) [%]
8 | O=C(COc1cc(O)c2c(=O)cc(-c3ccccc3)oc2c1)OCc1cc(-c2ccc(C(F)(F)F)cc2)n(-c2ccccc2)n1 | 6.61 | 7.61 | 32.9 | 4.33 | 9.85 | 11 | 8.02 | 162 | – | –
9 | O=C(COc1cc(O)c2c(=O)cc(-c3ccccc3)oc2c1)OCc1cc(-c2cccc([N+](=O)[O-])c2)n(-c2ccccc2)n1 | 30.9 | 5.68 | 33.8 | 5.94 | 21.7 | 12.6 | > 100 | 348 | – | –
10 | COc1ccc(-c2cc(COC(=O)COc3cc(O)c4c(=O)cc(-c5ccccc5)oc4c3)nn2-c2ccc(Cl)cc2)cc1 | 5.65 | 132 | 46.4 | 0.35 | 12.4 | > 100 | 12.7 | 290 | – | –
11 | Cc1ccc(-n2nc(COC(=O)COc3cc(O)c4c(=O)cc(-c5ccccc5)oc4c3)cc2-c2ccc(Cl)c(Cl)c2)cc1 | 6.06 | 5.56 | 27.9 | 5.02 | 7.61 | 22.2 | > 100 | 273 | – | –
12 | N#CC(C#N)=NNc1cccc(Cl)c1 [CARBONYL CYANIDE M-CHLOROPHENYLHYDRAZONE] | – | – | – | – | – | – | – | – | 40.5 | 59.5
13 | Cc1ccc(-c2cc(COC(=O)COc3cc(O)c4c(=O)cc(-c5ccccc5)oc4c3)nn2-c2ccc(C)cc2)cc1 | 2.87 | 96 | 41.2 | 0.42 | 3.51 | 3.23 | 2.87 | 197 | – | –
14 | O=C(COc1cc(O)c2c(=O)cc(-c3ccccc3)oc2c1)OCc1cc(-c2ccc(F)cc2)n(-c2ccccc2)n1 | > 100 | > 20 | > 50 | 2.54 | 6.24 | 3.82 | 12 | 187 | – | –
15 | Cc1ccc(-n2nc(COC(=O)COc3cc(O)c4c(=O)cc(-c5ccccc5)oc4c3)cc2-c2ccc(Br)cc2)cc1 | 24.7 | 36.5 | 39.5 | 1.08 | 32.1 | 2.96 | 22.7 | 278 | – | –
16 | Cc1ccc(-n2nc(COC(=O)COc3cc(O)c4c(=O)cc(-c5ccccc5)oc4c3)cc2-c2ccc([N+](=O)[O-])cc2)cc1 | 18.4 | 32.1 | 44.8 | 1.39 | 2.71 | 15.8 | 5.88 | 216 | – | –
17 | Cc1ccc(-n2nc(COC(=O)COc3cc(O)c4c(=O)cc(-c5ccccc5)oc4c3)cc2-c2ccc(F)cc2)cc1 | > 100 | 10.6 | 30.2 | 2.84 | 65.8 | 17.8 | 4.62 | 265 | – | –
18 | O=C(COc1cc(O)c2c(=O)cc(-c3ccccc3)oc2c1)OCc1cc(-c2ccc(Br)cc2)n(-c2ccccc2)n1 | 6.67 | 20.4 | 43.2 | 2.12 | > 100 | 8.48 | 3.58 | 316 | – | –
19 | COc1ccc(-c2cc(COC(=O)COc3cc(O)c4c(=O)cc(-c5ccccc5)oc4c3)nn2-c2ccccc2)cc1 | 2.72 | 75.9 | 41.3 | 0.54 | 1.76 | 7.1 | 10.6 | 257 | – | –

— ChEMBL document CHEMBL4229460, “Design and biological evaluation of novel hybrids of 1, 5-diarylpyrazole and Chrysin for selective COX-2 inhibition” (Bioorg Med Chem, 2018)
